We go through 28 compounds from PubChem BioAssay AID463184 (Molecular Libraries Program, Specialized Chemistry Center, …, 2010).

For the experiment, the target named is Transitional endoplasmic reticulum ATPase (Homo sapiens) (UniProt P55072). Description: inhibition of purified VCP ATP hydrolysis – biochemical, dose response (AID 463184). Particulars: purified p97 ATPase, Kinase-Glo luminescence. In outline:
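Test system: human p97 ATPase enzyme. Also added: ATP substrate, added from 500 µM stock. Timing: Compound–enzyme 10 min at RT, ATP hydrolysis 30 min, 37 °C. Measured by: Kinase-Glo Plus luminescence measuring leftover ATP. Evaluation: IC50 from percent remaining activity fit. Benchmarks: DMSO wells and no-enzyme wells.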

Activity calls are given as the source filed them.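 Rule for the calls: active = IC50 of 10 microM or lower; inactive = the rest.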

Chain of Transitional endoplasmic reticulum ATPase (Homo sapiens) (P55072 whole entry, looked up): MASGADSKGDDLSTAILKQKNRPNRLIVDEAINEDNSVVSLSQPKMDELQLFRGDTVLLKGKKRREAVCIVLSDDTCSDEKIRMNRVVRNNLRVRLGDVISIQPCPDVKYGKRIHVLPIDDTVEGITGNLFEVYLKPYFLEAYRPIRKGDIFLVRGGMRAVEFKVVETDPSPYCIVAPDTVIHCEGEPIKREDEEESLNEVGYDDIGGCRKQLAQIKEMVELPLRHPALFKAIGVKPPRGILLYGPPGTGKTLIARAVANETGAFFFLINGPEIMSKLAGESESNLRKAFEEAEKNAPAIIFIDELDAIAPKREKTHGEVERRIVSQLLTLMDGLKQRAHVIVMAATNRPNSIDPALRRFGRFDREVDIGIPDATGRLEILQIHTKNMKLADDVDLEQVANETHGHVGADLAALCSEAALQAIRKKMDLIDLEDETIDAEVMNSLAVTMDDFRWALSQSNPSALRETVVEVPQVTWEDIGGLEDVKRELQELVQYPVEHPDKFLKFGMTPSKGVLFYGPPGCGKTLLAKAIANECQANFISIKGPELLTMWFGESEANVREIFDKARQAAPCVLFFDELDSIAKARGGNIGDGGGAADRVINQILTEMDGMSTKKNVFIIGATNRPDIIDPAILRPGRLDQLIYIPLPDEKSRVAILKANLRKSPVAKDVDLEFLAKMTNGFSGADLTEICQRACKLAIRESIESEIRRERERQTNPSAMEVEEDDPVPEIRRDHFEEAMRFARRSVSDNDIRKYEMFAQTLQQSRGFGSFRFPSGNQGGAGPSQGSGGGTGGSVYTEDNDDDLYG

As to `COc1ccccc1CNc1nc(NCc2ccccc2)c2ccccc2n1`, the IC50 was 3.6 µM.

Consider `CC(C)c1ccc(Nc2nc(N)nc(CCl)n2)cc1`, for which the IC50 entry was “inactive”.

For `Clc1ccccc1CNc1nc(NCc2ccccc2)c2ccccc2n1`, the IC50 was 5.3 µM.

Turning to `Cc1c(Cl)cccc1Nc1nc(N)nc(CCl)n1`, the IC50 result was “inactive”.

For `Nc1nc(CCl)nc(N(c2ccccc2)c2ccccc2)n1`, the IC50 entry was “inactive”.

For the compound `N#C/C(=C(\O)COC(=O)CCC(=O)c1ccc2c(c1)OCCO2)c1nc2ccccc2[nH]1`, the IC50 was 10 µM.

Turning to `Brc1ccc(CNc2nc(NCc3ccccc3)c3ccccc3n2)cc1`, the concentration for half-maximal inhibition (IC50) was 4.3 µM.

For the compound `COc1ccc(CNc2nc(NCc3ccccc3)c3ccccc3n2)cc1`, the IC50 was 3 µM.

Turning to `FC(F)(F)c1ccc(CNc2nc(NCc3ccccc3)c3ccccc3n2)cc1`, the concentration for half-maximal inhibition (IC50) was 2.6 µM.

In the case of `Nc1nc(CCl)nc(Nc2ccc(Cl)c(Cl)c2)n1`, the IC50 result is “inactive”.

With `Cc1cccc(CNc2nc(NCc3ccccc3)c3ccccc3n2)c1`, the IC50 was 2.3 µM.

As for `Brc1ccccc1CNc1nc(NCc2ccccc2)c2ccccc2n1`, the IC50 was 2 µM.

In the case of `N#C/C(=C(\O)COC(=O)C1COc2ccccc2O1)c1nc2ccccc2[nH]1` (stereo not drawn), the IC50 entry was “inactive”.

For `Fc1ccc(CNc2nc(NCc3ccccc3)c3ccccc3n2)cc1`, the IC50 is 2.6 µM.

With `Fc1ccccc1CNc1nc(NCc2ccccc2)c2ccccc2n1`, the IC50 was 2.9 µM.

Take `Brc1cccc(CNc2nc(NCc3ccccc3)c3ccccc3n2)c1`: the IC50 is 3.7 µM.

Regarding `Clc1ccc(CNc2nc(NCc3ccccc3)c3ccccc3n2)cc1Cl`, the IC50 was 3 µM.

For the compound `N#C/C(=C(\O)COC(=O)CNc1ccc(C(F)(F)F)cc1[N+](=O)[O-])c1nc2ccccc2[nH]1`, the IC50 entry is “inactive”.

In the case of `Fc1cccc(CNc2nc(NCc3ccccc3)c3ccccc3n2)c1`, the IC50 is 3.1 µM.

Take `FC(F)(F)c1cc(CNc2nc(NCc3ccccc3)c3ccccc3n2)ccc1Cl`: the IC50 was 4.7 µM.

As to `CCc1nc2ccccc2n1CC(=O)OC/C(O)=C(/C#N)c1nc2ccccc2[nH]1`, the IC50 result was “inactive”.

For the compound `Clc1ccc(CNc2nc(NCc3ccccc3)c3ccccc3n2)cc1`, the IC50 is 3.1 µM.

In the case of `Cc1ccccc1CNc1nc(NCc2ccccc2)c2ccccc2n1`, the IC50 was 2.7 µM.

Regarding `Nc1nc(CCl)nc(Nc2ccc(Oc3ccccc3)cc2)n1`, the IC50 entry was “inactive”.

On to `c1ccc(CNc2nc(NCc3ccccc3)c3ccccc3n2)cc1`, for which the IC50 was 1.6 µM.

Consider `Clc1cccc(CNc2nc(NCc3ccccc3)c3ccccc3n2)c1`, for which the IC50 is 2.7 µM.

As to `COc1cccc(CNc2nc(NCc3ccccc3)c3ccccc3n2)c1`, the IC50 was 4.5 µM.

As to `Cc1ccc(CNc2nc(NCc3ccccc3)c3ccccc3n2)cc1`, the IC50 is 3 µM.
